Source: ChEMBL document CHEMBL1151761, “Radiohalogenated prostate-specific membrane antigen (PSMA)-based ureas as imaging agents for prostate cancer” (J Med Chem, 2008)

Columns and labels:
Assay type in all cases: ADME, organism-based
[1] = Biodistribution in large intestine of PSMA expressing human PC3 PIP and PSMA deficient human PC3 flu cells xenografted SCID mouse at 2 uCi, iv after 5 hrs; details: in vivo
Method in brief: (§1)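 Male SCID mice carried subcutaneous PSMA+ PC-3 PIP (left shoulder) and PC-3 flu (right shoulder) xenografts, 1-5 × 10^6 cells in HBSS, and were used at 3-5 mm tumor diameter. Tail-vein injection of 2 µCi radioligand; four mice per time point, killed by cervical dislocation. %ID/g from a standard dilution of the dose, decay-corrected, mean ± SD; PIP tumor:organ ratios.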

Kidney = experiment: Biodistribution in kidney of PSMA expressing human PC3 PIP and PSMA deficient human PC3 flu cells xenografted SCID mouse at 2 uCi, iv after 30 mins; details: in vivo, 0.5 h
Urinary bladder = experiment: Biodistribution in bladder of PSMA expressing human PC3 PIP and PSMA deficient human PC3 flu cells xenografted SCID mouse at 2 uCi, iv after 30 mins; details: in vivo, 0.5 h
[2] = Ratio of drug level in tumor to spleen of human PSMA expressing PC3 PIP and PSMA deficient human PC3 flu cells xenografted SCID mouse at 2 uCi, iv after 60 mins; details: in vivo, 1 h
Method in brief: (§2)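 Male SCID mice carried subcutaneous xenografts: PSMA+ PC-3 PIP behind the left shoulder and PSMA− PC-3 flu behind the right, 1–5 × 10^6 cells in HBSS. Mice were used at 3–5 mm tumor diameter. 2 μCi was given by tail vein, and 4 mice per time point were killed by cervical dislocation. %ID/g came from a standard dilution of the dose, decay-corrected. Ratio is PIP tumor %ID/g to organ %ID/g.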

[3] = Ratio of drug level in tumor to heart of human PSMA expressing PC3 PIP and PSMA deficient human PC3 flu cells xenografted SCID mouse at 2 uCi, iv after 30 mins; details: in vivo, 0.5 h; method in brief: as §1
Stomach = experiment: Biodistribution in stomach of PSMA expressing human PC3 PIP and PSMA deficient human PC3 flu cells xenografted SCID mouse at 2 uCi, iv after 60 mins; details: in vivo, 1 h
[4] = Ratio of drug level in tumor to liver of human PSMA expressing PC3 PIP and PSMA deficient human PC3 flu cells xenografted SCID mouse at 2 uCi, iv after 5 hrs; details: in vivo; method in brief: as §1
[5] = Ratio of drug level in tumor to muscle of human PSMA expressing PC3 PIP and PSMA deficient human PC3 flu cells xenografted SCID mouse at 2 uCi, iv after 2 hrs; details: in vivo; method in brief: as §1
[6] = Ratio of drug level in tumor to stomach of human PSMA expressing PC3 PIP and PSMA deficient human PC3 flu cells xenografted SCID mouse at 2 uCi, iv after 2 hrs; details: in vivo; method in brief: as §2
[7] = Ratio of drug level in tumor to kidney of human PSMA expressing PC3 PIP and PSMA deficient human PC3 flu cells xenografted SCID mouse at 2 uCi, iv after 60 mins; details: in vivo, 1 h; method in brief: as §1
[8] = Ratio of drug level in tumor to lung of human PSMA expressing PC3 PIP and PSMA deficient human PC3 flu cells xenografted SCID mouse at 2 uCi, iv after 5 hrs; details: in vivo; method in brief: as §1
Muscle tissue = experiment: Biodistribution in muscle of PSMA expressing human PC3 PIP and PSMA deficient human PC3 flu cells xenografted SCID mouse at 2 uCi, iv after 2 hrs; details: in vivo
Lung = experiment: Biodistribution in lung of PSMA expressing human PC3 PIP and PSMA deficient human PC3 flu cells xenografted SCID mouse at 2 uCi, iv after 2 hrs; details: in vivo
Heart [9] = experiment: Biodistribution in heart of PSMA expressing human PC3 PIP and PSMA deficient human PC3 flu cells xenografted SCID mouse at 2 uCi, iv after 60 mins; details: in vivo, 1 h
[10] = Ratio of drug level in tumor to lung of human PSMA expressing PC3 PIP and PSMA deficient human PC3 flu cells xenografted SCID mouse at 2 uCi, iv after 2 hrs; details: in vivo; method in brief: as §1
[11] = Ratio of drug level in tumor to blood of human PSMA expressing PC3 PIP and PSMA deficient human PC3 flu cells xenografted SCID mouse at 2 uCi, iv after 2 hrs
Method in brief: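 Male SCID mice carried subcutaneous xenografts of PSMA+ PC-3 PIP cells behind the left shoulder and PSMA− PC-3 flu cells behind the right (1–5 × 10^6 cells in HBSS), used at a tumour diameter of 3–5 mm. Each mouse received 2 μCi of radioiodinated tracer via the tail vein. Tissues were harvested at each time point for %ID/g against a standard dilution of the dose, decay-corrected. Ratios are PIP tumour:organ.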

[12] = Ratio of drug level in tumor to pancreas of human PSMA expressing PC3 PIP and PSMA deficient human PC3 flu cells xenografted SCID mouse at 2 uCi, iv after 60 mins; details: in vivo, 1 h; method in brief: as §2
Heart [13] = experiment: Biodistribution in heart of PSMA expressing human PC3 PIP and PSMA deficient human PC3 flu cells xenografted SCID mouse at 2 uCi, iv after 5 hrs; details: in vivo
Liver = experiment: Biodistribution in liver of PSMA expressing human PC3 PIP and PSMA deficient human PC3 flu cells xenografted SCID mouse at 2 uCi, iv after 5 hrs; details: in vivo
[14] = Biodistribution in PC3 flu tumor of PSMA expressing human PC3 PIP and PSMA deficient human PC3 flu cells xenografted SCID mouse at 2 uCi, iv after 5 hrs; details: in vivo; method in brief: as §1
[15] = Ratio of drug level in tumor to small intestine of human PSMA expressing PC3 PIP and PSMA deficient human PC3 flu cells xenografted SCID mouse at 2 uCi, iv after 30 mins; details: in vivo, 0.5 h; method in brief: as §2
[16] = Biodistribution in large intestine of PSMA expressing human PC3 PIP and PSMA deficient human PC3 flu cells xenografted SCID mouse at 2 uCi, iv after 60 mins; details: in vivo, 1 h; method in brief: as §1
[17] = Ratio of drug level in tumor to large intestine of human PSMA expressing PC3 PIP and PSMA deficient human PC3 flu cells xenografted SCID mouse at 2 uCi, iv after 30 mins; details: in vivo, 0.5 h; method in brief: as §1
Spleen = experiment: Biodistribution in spleen of PSMA expressing human PC3 PIP and PSMA deficient human PC3 flu cells xenografted SCID mouse at 2 uCi, iv after 2 hrs; details: in vivo
[18] = Biodistribution in small intestine of PSMA expressing human PC3 PIP and PSMA deficient human PC3 flu cells xenografted SCID mouse at 2 uCi, iv after 5 hrs; details: in vivo; method in brief: as §1
[19] = Ratio of drug level in tumor to stomach of human PSMA expressing PC3 PIP and PSMA deficient human PC3 flu cells xenografted SCID mouse at 2 uCi, iv after 5 hrs; details: in vivo; method in brief: as §2
[20] = Ratio of drug level in tumor to kidney of human PSMA expressing PC3 PIP and PSMA deficient human PC3 flu cells xenografted SCID mouse at 2 uCi, iv after 5 hrs; details: in vivo; method in brief: as §1
[21] = Ratio of drug level in tumor to large intestine of human PSMA expressing PC3 PIP and PSMA deficient human PC3 flu cells xenografted SCID mouse at 2 uCi, iv after 60 mins; details: in vivo, 1 h; method in brief: as §1
[22] = Ratio of drug level in PC3 PIP tumor to PC3 flu tumor of human PSMA expressing PC3 PIP and PSMA deficient human PC3 flu cells xenografted SCID mouse at 2 uCi, iv after 30 mins; details: in vivo, 0.5 h; method in brief: as §1

With `O=C(O)CC[C@H](NC(=O)N[C@@H](CCCCNC(=O)c1ccc([18F])cc1)C(=O)O)C(=O)O` the Drug uptake [1] was 0.6 % ID/g, the Drug uptake (Kidney) was 72 % ID/g and the Drug uptake (Urinary bladder) was 6.8 % ID/g. It also gave a Ratio [2] of 1, a Ratio [3] of 11 and a Drug uptake (Stomach) of 0.25 % ID/g. The Ratio [4] was 3.5, the Ratio [5] was 19 and the Ratio [6] was 13. The Ratio [7] was 0.1, the Ratio [8] was 35 and the Drug uptake (Muscle tissue) was 0.2 % ID/g. For the same molecule, the Drug uptake (Lung) was 1 % ID/g, the Drug uptake (Heart [9]) was 0.2 % ID/g and the Ratio [10] was 4. The Kp at 2 h [11] was 9, the Ratio [12] was 21 and the Drug uptake (Heart [13]) was 0.03 % ID/g. The Drug uptake (Liver) was 1 % ID/g, the Drug uptake [14] was 0.1 % ID/g and the Ratio [15] was 5. The Drug uptake [16] was 0.5 % ID/g, the Ratio [17] was 7 and the Drug uptake (Spleen) was 4.4 % ID/g. It also gave a Drug uptake [18] of 0.1 % ID/g, a Ratio [19] of 88 and a Ratio [20] of 0.3. It also gave a Ratio [21] of 13 and a Ratio [22] of 11.
